Measurements taken from ChEMBL document CHEMBL4706521, “Synthesis of indole inhibitors of silent information regulator 1 (SIRT1), and their evaluation as cytotoxic agents” (Eur J Med Chem, 2020).

Experiments:
[1] = target: T1, NAD-dependent protein deacetylase sirtuin-2 (Homo sapiens, UniProt Q8IXJ6); test: Inhibition of recombinant human SIRT2 expressed in baculovirus infected SF9 cells expression system using RHKK(Ac)W-NH2 as substrate measured after 20 mins by HPLC method
T1 sequence (Q8IXJ6 whole entry): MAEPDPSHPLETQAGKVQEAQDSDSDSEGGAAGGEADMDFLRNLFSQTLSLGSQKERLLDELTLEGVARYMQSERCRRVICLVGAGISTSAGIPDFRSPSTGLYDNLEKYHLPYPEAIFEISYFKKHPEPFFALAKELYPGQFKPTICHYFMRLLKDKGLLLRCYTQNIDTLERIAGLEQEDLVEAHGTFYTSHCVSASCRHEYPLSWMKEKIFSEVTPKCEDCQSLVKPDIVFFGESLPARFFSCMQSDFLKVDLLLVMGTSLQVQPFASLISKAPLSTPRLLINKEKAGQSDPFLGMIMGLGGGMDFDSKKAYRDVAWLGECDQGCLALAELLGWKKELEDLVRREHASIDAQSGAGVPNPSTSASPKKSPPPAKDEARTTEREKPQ

NCI-H460 = test: Cytotoxicity against human NCI-H460 cells assessed as cell viability measured after 48 hrs by MTT assay; assay type: functional, cell-based; conditions: NCI-H460, 48 h
HCT-116 = test: Cytotoxicity against human HCT-116 cells assessed as cell viability measured after 48 hrs by MTT assay; assay type: functional, cell-based; conditions: HCT-116, 48 h
HUVEC = test: Cytotoxicity against human HUVEC cells assessed as cell viability measured after 48 hrs by MTT assay; assay type: cell-based
Summary of the method: (§1)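 Cells were seeded at 5×10^4 cells/mL and allowed to adhere for 24 h. Compounds in DMSO were tested at final 0.01, 0.1, 1, 10 and 100 μM for 48 h. MTT was then added, followed by isopropanol-HCl. OD was read at 570/630 nm, and IC50 was calculated from OD.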

HEK-293T = test: Cytotoxicity against human HEK293T cells assessed as cell viability measured after 48 hrs by MTT assay; assay type: cell-based
HT-29 = test: Cytotoxicity against human HT-29 cells assessed as cell viability measured after 48 hrs by MTT assay; assay type: functional, cell-based; conditions: HT-29, 48 h; summary of the method: as §1
K562 = test: Cytotoxicity against human K562 cells assessed as cell viability measured after 48 hrs by MTT assay; assay type: functional, cell-based; conditions: K562, 48 h
Summary of the method: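 Cells were seeded at 5×10^4 cells/mL and kept in suspension 2 h before dosing. Compounds were added from DMSO at final 0.01–100 μM (tenfold series) for 48 h. MTT was applied, then isopropanol-HCl, with OD read at 490 and 630 nm. IC50 was obtained from OD.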

MCF7 = test: Cytotoxicity against human MCF7 cells assessed as cell viability measured after 48 hrs by MTT assay; assay type: functional, cell-based; conditions: MCF7, 48 h
HepG2 = test: Cytotoxicity against human HepG2 cells assessed as cell viability measured after 48 hrs by MTT assay; assay type: functional, cell-based; conditions: HepG2, 48 h
A549 = test: Cytotoxicity against human A549 cells assessed as cell viability measured after 48 hrs by MTT assay; assay type: functional, cell-based; conditions: A549, 48 h; summary of the method: as §1
[2] = target: T2, NAD-dependent protein deacetylase sirtuin-1 (Homo sapiens, UniProt Q96EB6); test: Inhibition of recombinant human SIRT1 (193 to 741 residues) expressed in Escherichia coli expression system using RHKK(Ac)W-NH2 as substrate measured after 2 hrs by HPLC method
T2 sequence (Q96EB6 whole entry): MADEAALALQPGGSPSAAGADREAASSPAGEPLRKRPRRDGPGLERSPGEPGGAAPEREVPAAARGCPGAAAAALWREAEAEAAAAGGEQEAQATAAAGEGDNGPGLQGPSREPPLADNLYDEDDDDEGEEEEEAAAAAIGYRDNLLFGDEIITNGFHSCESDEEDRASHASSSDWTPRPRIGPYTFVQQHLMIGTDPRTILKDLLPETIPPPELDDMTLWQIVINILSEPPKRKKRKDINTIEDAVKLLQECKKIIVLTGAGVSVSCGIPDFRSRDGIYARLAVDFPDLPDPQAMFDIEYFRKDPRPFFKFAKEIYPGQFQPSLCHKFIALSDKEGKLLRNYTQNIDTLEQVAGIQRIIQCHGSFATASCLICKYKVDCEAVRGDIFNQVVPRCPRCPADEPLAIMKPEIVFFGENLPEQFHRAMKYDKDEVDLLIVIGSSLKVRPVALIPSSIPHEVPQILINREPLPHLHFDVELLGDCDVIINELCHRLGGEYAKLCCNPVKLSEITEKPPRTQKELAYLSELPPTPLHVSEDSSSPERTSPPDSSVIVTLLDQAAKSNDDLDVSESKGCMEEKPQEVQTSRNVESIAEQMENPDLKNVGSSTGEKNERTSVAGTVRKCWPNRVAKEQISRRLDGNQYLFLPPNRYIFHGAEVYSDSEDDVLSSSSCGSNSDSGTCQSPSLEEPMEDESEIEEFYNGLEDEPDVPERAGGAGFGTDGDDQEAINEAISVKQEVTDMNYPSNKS

[3] = target: T3, NAD-dependent protein deacetylase sirtuin-2 (Homo sapiens) (UniProt Q8IXJ6); test: Inhibition of recombinant human SIRT2 expressed in baculovirus infected SF9 cells expression system using RHKK(Ac)W-NH2 as substrate at 10 uM measured after 20 mins by HPLC method
T3 sequence (whole entry): T1 sequence (Q8IXJ6 whole entry)
Summary of the method: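 SIRT2 at about 100 nM (nominal) started the reaction, without preincubation, in kit buffer pH 8.0 with 2 mM NAD+ and 250 μM RHKK(Ac)W-NH2. Final DMSO was 1%. Reactions ran 20 min at 37 °C, keeping conversion at 2–8%, and were stopped with TFA. Substrate and product were separated by C18 HPLC (10–50% B gradient) and detected at 220 nm. Peak areas gave % conversion. Results were reported as IC50 (95% CI) or % inhibition (SD), from at least duplicates.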

Row | Compound | IC50 [1] [nM] | IC50 (NCI-H460) [µM] | IC50 (HCT-116) [µM] | IC50 (HUVEC) [µM] | IC50 (HEK-293T) [µM] | IC50 (HT-29) [µM] | IC50 (K562) [µM] | IC50 (MCF7) [µM] | IC50 (HepG2) [µM] | IC50 (A549) [µM] | IC50 [2] [µM] | inhibition [3] [%]
1 | NC(=O)Cc1[nH]c2ccc(Cl)cc2c1Cc1ccccc1 | 930 | – | – | – | – | – | – | – | – | – | – | –
2 | CC[C@@]1(O)C(=O)OCc2c1cc1n(c2=O)Cc2cc3ccccc3nc2-1 [CAMPTOTHECIN] | – | 0.12 | 0.05 | < 0.01 | 5.65 | > 100 | 0.32 | 1.67 | 0.04 | 1.56 | – | –
3 | NC(=O)Cc1[nH]c2ccc(Cl)cc2c1CC(N)=O | – | > 100 | > 100 | > 100 | > 100 | > 100 | > 100 | > 100 | > 100 | > 100 | > 100 | –
4 | CCc1c(CC(N)=O)[nH]c2ccc(Cl)cc12 | – | 70 | 52 | 58 | 77 | > 100 | 87 | > 100 | > 100 | > 100 | 14 | -5.5
5 | NC(=O)C1CCCc2c1[nH]c1ccc(Cl)cc21 (configuration not stated) | – | 48 | 37 | 15 | 51 | > 100 | 60 | 37 | 44 | 29 | – | 84
6 | NC(=O)Cc1cc2cc(Cl)ccc2[nH]1 | – | > 100 | > 100 | > 100 | > 100 | > 100 | > 100 | > 100 | > 100 | > 100 | 90 | 1.7
